The values below come from paper PMC7195875 (Science signaling, 2018).

What is called IC50 is the concentration needed to halve the response being measured. Usually EC50 stands for the concentration needed to bring the measured effect to its halfway point.

Assay [1] has as its system IL-1β-induced NF-κB activity. The conditions noted are these: read-out: IC50 for IL-1β-induced NF-κB activity; cited from earlier work.
The test system of the next assay is R848-induced PBMC. The conditions noted are these: read-out: IC50 on R848-induced PBMC; cited from earlier work.
The target of the next assay is TIRAP-GyrB (UniProt P0AES6+Q99JY1). Description: NF-κB luciferase reporter, TIRAP-GyrB HEK293T cells, coumermycin-induced. It is filed as cell-based, human. The procedure, abridged:
(§1)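 HEK293T NF-κB luciferase reporter clones carried three NF-κB sites and GyrB fusions introduced by viral transduction with antibiotic selection. Cells received 100 nM coumermycin A1 plus test compound at 10 concentrations (56 μM–2.8 nM) in triplicate, 0.24% final DMSO. After 24 h, AlamarBlue (1 h, 37 °C) measured viability, then SteadyLite luminescence. Values were normalised to coumermycin alone (0%) and coumermycin + 30 μM PS-1145 (100%).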

Assay [2] has as its target full length human estrogen receptor β (Homo sapiens, UniProt Q92731). As to the kind of experiment: Competitive radiometric estrogen receptor binding assay, ERβ. The settings on record: relative binding affinity, estradiol = 100.
The target in another assay is MyD88 signaling complex (UniProt P0AES6+Q99836). It is filed as cell-based, mouse. The settings on record: 10 μM MPP, 1 μM CpG-DNA, RAW264.7. In outline: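 RAW264.7 cells stably expressing FLAG-MyD88-GyrB were SILAC-labelled (light/medium/heavy) in Arg/Lys-free RPMI with 10% dialysed FBS. Heavy cells got 10 μM test compound for 20 min; medium and heavy were then stimulated with 1 μM CpG-DNA for 60 min. […] Quantitative MS gave fold-change versus unstimulated cells, with unique peptides counted.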

Assay [3] concerns the target T1, full length human estrogen receptor α (Homo sapiens, UniProt P03372).
T1 sequence (P03372 1-595): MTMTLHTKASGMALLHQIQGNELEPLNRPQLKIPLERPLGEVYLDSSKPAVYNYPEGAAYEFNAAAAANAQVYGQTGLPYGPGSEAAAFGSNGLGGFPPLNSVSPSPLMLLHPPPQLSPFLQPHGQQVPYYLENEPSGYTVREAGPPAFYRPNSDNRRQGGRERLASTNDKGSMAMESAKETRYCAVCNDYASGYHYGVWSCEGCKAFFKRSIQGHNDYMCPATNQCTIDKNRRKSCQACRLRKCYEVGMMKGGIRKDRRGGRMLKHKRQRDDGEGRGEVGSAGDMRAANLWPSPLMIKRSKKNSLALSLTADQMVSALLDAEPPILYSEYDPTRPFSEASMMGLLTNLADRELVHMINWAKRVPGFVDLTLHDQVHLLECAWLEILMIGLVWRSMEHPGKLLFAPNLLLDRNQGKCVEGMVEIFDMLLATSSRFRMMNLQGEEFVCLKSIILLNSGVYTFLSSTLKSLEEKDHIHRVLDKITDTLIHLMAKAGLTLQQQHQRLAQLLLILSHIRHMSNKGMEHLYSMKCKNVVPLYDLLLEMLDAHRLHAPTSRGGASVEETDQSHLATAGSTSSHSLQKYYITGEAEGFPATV
Description: Competitive radiometric estrogen receptor binding assay, ERα. The conditions noted are these: relative binding affinity, estradiol = 100.

In assay [4] the target is DD-domain of MyD88 / full length MyD88 (Homo sapiens, UniProt Q99836). As to the kind of experiment: Co-IP of MyD88 DD-domain with full-length MyD88 in HEK293T cells. It is filed as cell-based. The procedure, abridged: (§2)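 HEK293T cells were transfected by Lipofectamine with epitope-tagged MyD88: FLAG full-length plus HA-TIR domain or DD domain. Test compound or DMSO was added 7 h post-transfection, and cells were lysed at 20 h for 20 min at 4 °C in HEPES pH 7.5 buffer with 0.5% NP-40. Cleared lysates underwent FLAG M2 resin IP for 1 h at 4 °C, then immunoblotting with densitometry. Blots represent 4 independent experiments.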

For assay [5], the target named is TIR-domain of MyD88 / full length MyD88 (Homo sapiens, UniProt Q99836). As to the kind of experiment: Co-IP of MyD88 TIR-domain with full-length MyD88 in HEK293T cells. It counts as cell-based. In outline: as §2
For a further assay, the system named is TLR4. As to the kind of experiment: LPS-induced TNFα release from primary macrophages. The settings on record: six hours. It is filed as cell-based, mouse. The procedure, abridged:
(§3)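 Macrophages came from bone marrow of female C57BL/6 mice, grown 6 d in DMEM with 10% FCS and 30% L-cell-conditioned medium. Cells were stimulated with the respective agonist for 6 h alongside graded test compound concentrations. TNFα in supernatants was measured by ELISA. Means ± SD of 3 independent experiments.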

Assay [6] has as its system TLR9. Description: CpG-DNA-induced TNFα release from primary macrophages. The settings on record: six hours. It is filed as cell-based, mouse. The procedure, abridged:
as §3

For assay [7], the system named is TLR7. As to the kind of experiment: Western blot of NF-κB- and MAPK-pathway activation after R848. It is filed as cell-based, mouse. The procedure, abridged:
(§4)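 Bone-marrow macrophages (6 d culture in L-cell-conditioned medium) were stimulated with the respective agonist with or without test compound. Lysates were immunoblotted for the indicated signaling proteins, with total p38 as loading control. Blots are representative of 3 independent experiments.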

In a further assay the test system is TLR2. Description: Pam3Cys-induced TNFα release from primary macrophages. It is filed as cell-based, mouse. The settings on record: six hours. In outline: as §3
Assay [8] has as its system TLR7. Description: R848-induced TNFα release from primary macrophages. It counts as cell-based, mouse. The conditions noted are these: six hours. In outline: as §3
The next assay concerns the target MyD88 homodimerization (UniProt P0AES6+Q99836). As to the kind of experiment: Co-immunoprecipitation with MyD88-GyrB in RAW264.7 cells. The conditions noted are these: co-IP. It is filed as cell-based, mouse.
The test system of assay [9] is Dectin-1. As to the kind of experiment: Curdlan-induced TNFα release from primary macrophages. It is filed as cell-based, mouse. The settings on record: six hours. In outline: as §3
A further assay addresses MyD88-GyrB (UniProt P0AES6+Q99836). Description: NF-κB luciferase reporter, MyD88-GyrB HEK293T cells, coumermycin-induced. It is filed as cell-based, human. In outline:
as §1
(In general: In a reporter assay the amount or activity of a reporter protein is the signal.)

Assay [10] deals with Dectin-1. As to the kind of experiment: Western blot of signaling after Curdlan. It is filed as cell-based, mouse. In outline:
as §4
On the technique in general: In western blotting, separated proteins are transferred to a membrane and probed.

Assay [11] relates to TLR9. As to the kind of experiment: Western blot of IκBα degradation and MAPK phosphorylation after CpG-DNA. It is filed as cell-based, mouse. The procedure, abridged: as §4
For a further assay, the system named is RAW264.7 cells. As to the kind of experiment: Toxicity. It counts as cell-based, mouse. The conditions noted are these: read-out: TLR9 Toxicity EC50, Table 1.

Chain of full length human estrogen receptor β (Q92731 whole entry): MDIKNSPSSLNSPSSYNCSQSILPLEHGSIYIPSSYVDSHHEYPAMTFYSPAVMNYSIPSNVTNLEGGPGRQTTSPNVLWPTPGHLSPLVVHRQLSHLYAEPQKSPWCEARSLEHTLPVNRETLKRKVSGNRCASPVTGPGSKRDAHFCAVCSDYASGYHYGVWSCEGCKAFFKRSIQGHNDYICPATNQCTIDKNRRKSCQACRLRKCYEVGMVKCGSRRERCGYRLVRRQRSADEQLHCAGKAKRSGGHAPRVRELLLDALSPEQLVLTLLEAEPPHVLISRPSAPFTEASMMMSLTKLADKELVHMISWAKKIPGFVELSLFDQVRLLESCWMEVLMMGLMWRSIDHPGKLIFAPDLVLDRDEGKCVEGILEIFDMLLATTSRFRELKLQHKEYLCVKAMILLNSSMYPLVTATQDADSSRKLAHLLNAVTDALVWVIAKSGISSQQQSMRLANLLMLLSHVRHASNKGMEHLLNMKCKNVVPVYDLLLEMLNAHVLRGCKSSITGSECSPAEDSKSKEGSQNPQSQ

Regarding `NC(=O)[C@H]1CCS[C@@H]2C[C@]3(CCCN3C(=O)Cc3ccc(NC(=O)COc4ccc(Cl)cc4Cl)cc3)C(=O)N12` [ST2825], the IC50 in assay [1] was over 10 µM.
Take `CC[C@@H]1[C@H](F)C(=O)N[C@@H]1COc1nccc2cc(C(N)=O)c(OC)cc12` [Pf-06650833, 1-{[(2S,3S,4S)-3-Ethyl-4-fluoro-5-oxopyrrolidin-2-yl]methoxy}−7-methoxyisoquinoline-6-carboxamide]: the IC50 in the assay with R848-induced PBMC was 0.0024 µM.
Regarding `Cc1c(-c2ccc(O)cc2)nn(-c2ccc(O)cc2)c1-c1ccc(OCCN2CCCCC2)cc1` [MPP, methyl-piperidino-pyrazole], the “inhibition of TIRAP-mediated NF-κB activity” value on TIRAP-GyrB was “low μM concentrations”. Besides, in [2], the “RBA ERβ” value worked out at 0.05 ± 0.01. Moreover, the “recruitment of activation-dependent MyD88-interacting proteins, including IRAK4” value on MyD88 signaling complex is listed as “almost completely blocked recruitment”. In addition, the “RBA ERα” value in assay [3] worked out at 12 ± 2. Moreover, the “interaction of the DD-domain with full length MyD88” value in [4] is reported as “but not the DD-domain”. In assay [5], the “interaction of the TIR-domain with full length MyD88” value is “strongly reduced”. In addition, the “TNFα release, LPS (TLR4)” value in the assay on TLR4 is “interfered with TNFα release”. For the same molecule, the “TNFα release, CpG-DNA (TLR9)” value with TLR9 [6] was “interfered with TNFα release”. In addition, the “block of NF-κB- and MAPK-pathway activation downstream of R848” value with TLR7 [7] was “not completely”. Moreover, in the assay with TLR2, the “TNFα release, Pam3Cys (TLR2)” value is given as “interfered with TNFα release”. Also, the “TNFα release, Resiquimod (R848; TLR7)” value in the assay with TLR7 [8] was “interfered with TNFα release”. In addition, the “recruitment of endogenous MyD88 and IRAK4 to GyrB-MyD88” value on MyD88 homodimerization was “inhibited recruitment of endogenous MyD88 and IRAK4”. Also, the “TNFα release induced by Curdlan” value in the assay on Dectin-1 [9] is recorded as “did not reduce TNFα release”. The “inhibition of MyD88-mediated NF-κB activity” value against MyD88-GyrB is “low μM concentrations”. Further, the Curdlan-induced cell activation result with Dectin-1 [10] is given as “remained largely unaffected”. Also, in the assay with TLR9 [11], the “block of IκBα degradation and MAPK phosphorylation after CpG-DNA” value is on record as “almost completely”. For the same molecule, the EC50 with RAW264.7 cells amounted to 13.2 ± 2.4 µM.
